# According to ChEMBL document CHEMBL1649231, “In vitro activities of panduratin A against clinical Staphylococcus strains” (2009):
# Experiments:
# Type in all cases: functional
# [1] = tested on: Staphylococcus epidermidis; assay: Bactericidal activity against methicillin-susceptible coagulase-negative Staphylococcus epidermidis after 24 hrs by plate counting method
# How it was run: (§1)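 Clinical staphylococcal isolates from patient body fluids, blood, genital secretions, pus or sputum; species by conventional methods or Vitek. Twofold dilutions in Mueller-Hinton broth, inoculum 5 × 10^5 CFU/ml, 37°C aerobic 24 h (CLSI M7-A6 microdilution). About 100 μl from each well without visible growth spread on MHA; 37°C 24 h. MBC = lowest concentration giving no growth on agar.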
# [2] = tested on: Staphylococcus simulans; assay: Antimicrobial activity against methicillin-susceptible coagulase-negative Staphylococcus simulans assessed as susceptible isolates after 24 hrs by broth microdilution method
# How it was run: (§2)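 Clinical isolates from blood, body fluids, pus, sputum or genital secretions, identified conventionally or by Vitek, were tested alongside ATCC 29213 and ATCC 12228 controls. CLSI M7-A6 broth microdilution in Mueller-Hinton broth used twofold dilutions from a 10% DMSO solution and 5 × 10^5 CFU/ml inoculum. Drug-free and uninoculated wells served as controls; incubation was aerobic at 37°C for 24 h. MIC was the lowest concentration with no visible growth.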
# [3] = tested on: Staphylococcus epidermidis; assay: Antimicrobial activity against methicillin-resistant coagulase-negative Staphylococcus epidermidis assessed as susceptible isolates after 24 hrs by broth microdilution method
# [4] = tested on: Staphylococcus simulans; assay: Antimicrobial activity against methicillin-resistant coagulase-negative Staphylococcus simulans assessed as resistant isolates after 24 hrs by broth microdilution method
# [5] = tested on: Mammaliicoccus sciuri; assay: Antimicrobial activity against methicillin-susceptible coagulase-negative Staphylococcus sciuri assessed as susceptible isolates after 24 hrs by broth microdilution method; how it was run: as §2
# [6] = tested on: Staphylococcus aureus; assay: Bactericidal activity against methicillin-susceptible Staphylococcus aureus after 24 hrs by plate counting method; how it was run: as §1
# [7] = tested on: Staphylococcus hominis; assay: Bactericidal activity against methicillin-susceptible coagulase-negative Staphylococcus hominis after 24 hrs by plate counting method; how it was run: as §1
# [8] = tested on: Staphylococcus epidermidis; assay: Antimicrobial activity against methicillin-resistant coagulase-negative Staphylococcus epidermidis after 24 hrs by broth microdilution method
# How it was run: (§3)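 Clinical isolates came from blood, body fluids, genital secretions, pus or sputum, identified conventionally or by Vitek. MICs were run by CLSI M7-A6 broth microdilution in Mueller-Hinton broth with 5 × 10^5 CFU/ml inoculum. Agents were twofold serially diluted, starting from 10% DMSO. Drug-free and uninoculated controls were included. Plates were incubated aerobically at 37°C for 24 h; MIC is the lowest concentration giving no visible growth.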
# [9] = tested on: Staphylococcus hominis; assay: Antimicrobial activity against methicillin-susceptible coagulase-negative Staphylococcus hominis assessed as susceptible isolates after 24 hrs by broth microdilution method
# [10] = tested on: Staphylococcus aureus; assay: Antimicrobial activity against methicillin-resistant Staphylococcus aureus assessed as susceptible isolates after 24 hrs by broth microdilution method
# [11] = tested on: Staphylococcus aureus; assay: Antimicrobial activity against methicillin-resistant Staphylococcus aureus after 24 hrs by broth microdilution method; how it was run: as §3
# [12] = tested on: Mammaliicoccus sciuri; assay: Antimicrobial activity against methicillin-susceptible coagulase-negative Staphylococcus sciuri after 24 hrs by broth microdilution method; how it was run: as §3
# [13] = tested on: Staphylococcus hominis; assay: Antimicrobial activity against methicillin-susceptible coagulase-negative Staphylococcus hominis after 24 hrs by broth microdilution method; how it was run: as §3
# [14] = tested on: Staphylococcus hominis; assay: Bactericidal activity against methicillin-resistant coagulase-negative Staphylococcus hominis after 24 hrs by plate counting method
# [15] = tested on: Staphylococcus simulans; assay: Antimicrobial activity against methicillin-susceptible coagulase-negative Staphylococcus simulans after 24 hrs by broth microdilution method; how it was run: as §3
# [16] = tested on: Mammaliicoccus sciuri; assay: Antimicrobial activity against methicillin-resistant coagulase-negative Staphylococcus sciuri after 24 hrs by broth microdilution method; how it was run: as §3
# [17] = tested on: Staphylococcus aureus; assay: Antimicrobial activity against methicillin-susceptible Staphylococcus aureus after 24 hrs by broth microdilution method; how it was run: as §3
# [18] = tested on: Staphylococcus haemolyticus; assay: Antimicrobial activity against methicillin-susceptible coagulase-negative Staphylococcus haemolyticus assessed as susceptible isolates after 24 hrs by broth microdilution method
# [19] = tested on: Mammaliicoccus sciuri; assay: Antimicrobial activity against methicillin-resistant coagulase-negative Staphylococcus sciuri assessed as resistant isolates after 24 hrs by broth microdilution method
# [20] = tested on: Staphylococcus epidermidis; assay: Antimicrobial activity against methicillin-susceptible coagulase-negative Staphylococcus epidermidis after 24 hrs by broth microdilution method; how it was run: as §3
# [21] = tested on: Staphylococcus hominis; assay: Antimicrobial activity against methicillin-resistant coagulase-negative Staphylococcus hominis assessed as susceptible isolates after 24 hrs by broth microdilution method
# [22] = tested on: Staphylococcus epidermidis; assay: Bactericidal activity against methicillin-resistant coagulase-negative Staphylococcus epidermidis after 24 hrs by plate counting method
# [23] = tested on: Staphylococcus simulans; assay: Antimicrobial activity against methicillin-resistant coagulase-negative Staphylococcus simulans after 24 hrs by broth microdilution method; how it was run: as §3
# [24] = tested on: Staphylococcus epidermidis; assay: Antimicrobial activity against methicillin-susceptible coagulase-negative Staphylococcus epidermidis assessed as resistant isolates after 24 hrs by broth microdilution method
# [25] = tested on: Staphylococcus aureus; assay: Antimicrobial activity against methicillin-susceptible Staphylococcus aureus assessed as susceptible isolates after 24 hrs by broth microdilution method
# [26] = tested on: Staphylococcus haemolyticus; assay: Bactericidal activity against methicillin-susceptible coagulase-negative Staphylococcus haemolyticus after 24 hrs by plate counting method; how it was run: as §1
# [27] = tested on: Staphylococcus hominis; assay: Antimicrobial activity against methicillin-resistant coagulase-negative Staphylococcus hominis after 24 hrs by broth microdilution method; how it was run: as §3
# [28] = tested on: Staphylococcus hominis; assay: Antimicrobial activity against methicillin-resistant coagulase-negative Staphylococcus hominis assessed as resistant isolates after 24 hrs by broth microdilution method
# [29] = tested on: Staphylococcus haemolyticus; assay: Antimicrobial activity against methicillin-resistant coagulase-negative Staphylococcus haemolyticus after 24 hrs by broth microdilution method; how it was run: as §3
# [30] = tested on: Staphylococcus haemolyticus; assay: Antimicrobial activity against methicillin-susceptible coagulase-negative Staphylococcus haemolyticus after 24 hrs by broth microdilution method; how it was run: as §3
# [31] = tested on: Staphylococcus haemolyticus; assay: Antimicrobial activity against methicillin-susceptible coagulase-negative Staphylococcus haemolyticus assessed as resistant isolates after 24 hrs by broth microdilution method
# [32] = tested on: Staphylococcus aureus; assay: Antimicrobial activity against methicillin-resistant Staphylococcus aureus assessed as resistant isolates after 24 hrs by broth microdilution method
# [33] = tested on: Staphylococcus epidermidis; assay: Antimicrobial activity against methicillin-resistant coagulase-negative Staphylococcus epidermidis assessed as resistant isolates after 24 hrs by broth microdilution method
# [34] = tested on: Staphylococcus hominis; assay: Antimicrobial activity against methicillin-susceptible coagulase-negative Staphylococcus hominis assessed as resistant isolates after 24 hrs by broth microdilution method
# [35] = tested on: Staphylococcus haemolyticus; assay: Bactericidal activity against methicillin-resistant coagulase-negative Staphylococcus haemolyticus after 24 hrs by plate counting method
# [36] = tested on: Staphylococcus simulans; assay: Bactericidal activity against methicillin-resistant coagulase-negative Staphylococcus simulans after 24 hrs by plate counting method; how it was run: as §1
# [37] = tested on: Mammaliicoccus sciuri; assay: Antimicrobial activity against methicillin-susceptible coagulase-negative Staphylococcus sciuri assessed as resistant isolates after 24 hrs by broth microdilution method
# [38] = tested on: Mammaliicoccus sciuri; assay: Bactericidal activity against methicillin-resistant coagulase-negative Staphylococcus sciuri after 24 hrs by plate counting method; how it was run: as §1
# [39] = tested on: Mammaliicoccus sciuri; assay: Bactericidal activity against methicillin-susceptible coagulase-negative Staphylococcus sciuri after 24 hrs by plate counting method; how it was run: as §1
# [40] = tested on: Staphylococcus aureus; assay: Antimicrobial activity against methicillin-susceptible Staphylococcus aureus assessed as resistant isolates after 24 hrs by broth microdilution method
# [41] = tested on: Staphylococcus aureus; assay: Bactericidal activity against methicillin-resistant Staphylococcus aureus after 24 hrs by plate counting method
# [42] = tested on: Staphylococcus haemolyticus; assay: Antimicrobial activity against methicillin-resistant coagulase-negative Staphylococcus haemolyticus assessed as resistant isolates after 24 hrs by broth microdilution method
# [43] = tested on: Staphylococcus epidermidis; assay: Antimicrobial activity against methicillin-susceptible coagulase-negative Staphylococcus epidermidis assessed as susceptible isolates after 24 hrs by broth microdilution method
# [44] = tested on: Staphylococcus haemolyticus; assay: Antimicrobial activity against methicillin-resistant coagulase-negative Staphylococcus haemolyticus assessed as susceptible isolates after 24 hrs by broth microdilution method
# [45] = tested on: Staphylococcus simulans; assay: Bactericidal activity against methicillin-susceptible coagulase-negative Staphylococcus simulans after 24 hrs by plate counting method; how it was run: as §1
# [46] = Staphylococcus epidermidis, 24 h
# [47] = Staphylococcus haemolyticus, 24 h
compound,measurement,setting,value
Cc1onc(-c2ccccc2)c1C(=O)N[C@@H]1C(=O)N2[C@@H]1SC(C)(C)[C@@H]2C(=O)O [OXACILLIN],MBC50,[1],2 µg/mL
same,MBC90,[1],8 µg/mL
same,MBC,[1]; [46],0.25 µg/mL
same,Activity,[2],96%
same,Activity,[3],26%
same,Activity,[4],74%
same,Activity,[5],96%
same,MBC50,[6],16 µg/mL
same,MBC90,[6],64 µg/mL
same,MBC,"[6]; Staphylococcus aureus, 24 h",1 µg/mL
same,MBC50,[7],2 µg/mL
same,MBC90,[7],8 µg/mL
same,MBC,"[7]; Staphylococcus hominis, 24 h",0.25 µg/mL
same,MIC50,[8],64 µg/mL
same,MIC90,[8],64 µg/mL
same,Activity,[9],96%
same,Activity,[10],0%
same,MIC50,[11],64 µg/mL
same,MIC90,[11],64 µg/mL
same,MIC,[12],0.125 µg/mL
same,MIC50,[12],0.125 µg/mL
same,MIC90,[12],0.5 µg/mL
same,MIC,[13],0.125 µg/mL
same,MIC50,[13],0.125 µg/mL
same,MIC90,[13],0.5 µg/mL
same,MBC90,[14],256 µg/mL
same,MBC,"[14]; Staphylococcus hominis, 24 h",1 µg/mL
same,MIC,[15],0.125 µg/mL
same,MIC50,[15],0.125 µg/mL
same,MIC90,[15],0.5 µg/mL
same,MIC50,[16],64 µg/mL
same,MIC90,[16],64 µg/mL
same,MIC,[17],0.125 µg/mL
same,MIC50,[17],0.125 µg/mL
same,MIC90,[17],1 µg/mL
same,Activity,[18],96%
same,Activity,[19],74%
same,MIC,[20],0.125 µg/mL
same,MIC50,[20],0.125 µg/mL
same,MIC90,[20],0.5 µg/mL
same,Activity,[21],26%
same,MBC90,[22],256 µg/mL
same,MBC,[22]; [46],1 µg/mL
same,MIC50,[23],64 µg/mL
same,MIC90,[23],64 µg/mL
same,Activity,[24],4%
same,Activity,[25],89%
same,MBC50,[26],2 µg/mL
same,MBC90,[26],8 µg/mL
same,MBC,[26]; [47],0.25 µg/mL
same,MIC50,[27],64 µg/mL
same,MIC90,[27],64 µg/mL
same,Activity,[28],74%
same,MIC50,[29],64 µg/mL
same,MIC90,[29],64 µg/mL
same,MIC,[30],0.125 µg/mL
same,MIC50,[30],0.125 µg/mL
same,MIC90,[30],0.5 µg/mL
same,Activity,[31],4%
same,Activity,[32],100%
same,Activity,[33],74%
same,Activity,[34],4%
same,MBC90,[35],256 µg/mL
same,MBC,[35]; [47],1 µg/mL
same,MBC90,[36],256 µg/mL
same,MBC,"[36]; Staphylococcus simulans, 24 h",1 µg/mL
same,Activity,[37],4%
same,MBC90,[38],256 µg/mL
same,MBC,"[38]; Mammaliicoccus sciuri, 24 h",1 µg/mL
same,MBC50,[39],2 µg/mL
same,MBC90,[39],8 µg/mL
same,MBC,"[39]; Mammaliicoccus sciuri, 24 h",0.25 µg/mL
same,Activity,[40],11%
same,MBC50,[41],256 µg/mL
same,MBC90,[41],512 µg/mL
same,MBC,"[41]; Staphylococcus aureus, 24 h",256 µg/mL
same,Activity,[42],74%
same,Activity,[43],96%
same,Activity,[44],26%
same,MBC50,[45],2 µg/mL
same,MBC90,[45],8 µg/mL
same,MBC,"[45]; Staphylococcus simulans, 24 h",0.25 µg/mL
